Measured values taken from ChEMBL document CHEMBL4725488, “Dual-Stage Picolinic Acid-Derived Inhibitors of Toxoplasma gondii” (ACS Med Chem Lett, 2020).
Values after ≈ are worked out from the molar mass of the structure shown. Active and inactive are the calls of the source. The rule behind the calls is not given here.

What was measured:
[1] = Selectivity index, ratio of CC50 for human HFF cells to EC50 for Toxoplasma gondii ME49 tachyzoites infected in human HFF cells; format: toxicity, cell-based
Method in brief: (§1)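 Selectivity index computed as CC50 in uninfected HFF cells (72 h exposure) divided by EC50 for the bradyzoite or tachyzoite growth assay run in the same HFF line.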

Toxoplasma gondii [2] = assay: Antiparasitic activity against Toxoplasma gondii ME49 bradyzoite infected in human HFF-1 cells assessed as inhibition of parasitic growth preincubated for 48 hrs followed by [5,6-3H]uracil addition and measured after 24 hrs by liquid scintillation counting analysis; format: functional, organism-based
Method in brief: (§2)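 HFF host cells harbouring tachyzoites, or bradyzoites differentiated in vitro by base-mediated maturation, were exposed to compounds in dose–response format. EC50 was the concentration inhibiting 50% of parasites. Tested at least in triplicate (n ≥ 3) unless noted, some in duplicate (n = 2).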

[3] = (§3) Cytotoxicity against HFF cells assessed as reduction in cell viability incubated for 72 hrs by Cell titer assay; format: cell-based; details: human, HFF cells
Method in brief: (§4)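 Uninfected HFF cells exposed to compounds for 72 h. CC50 is the concentration that cuts cell viability by 50%. At least triplicate (n ≥ 3) unless noted, some in duplicate.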

Toxoplasma gondii [4] = assay: Antiparasitic activity against Toxoplasma gondii ME49 tachyzoites infected in human HFF-1 cells assessed as inhibition of parasitic growth preincubated for 48 hrs followed by [5,6-3H]uracil addition and measured after 24 hrs by liquid scintillation counting analysis; format: functional, organism-based; method in brief: as §2
[5] = Selectivity index, ratio of CC50 for human HFF cells to EC50 for Toxoplasma gondii ME49 bradyzoite infected in human HFF cells; format: toxicity, cell-based; method in brief: as §1
[6] = target: T1, Hexokinase (Toxoplasma gondii) (UniProt Q969A8); assay: Inhibition of hexokinase in Toxoplasma gondii ME49 infected human HFF cells assessed as 13C6-glucose-6-phosphate treated at 6 x EC50 4 hrs postinfection for 5 hrs media changed with [13C6]-glucose; format: cell-based
T1 sequence (whole entry): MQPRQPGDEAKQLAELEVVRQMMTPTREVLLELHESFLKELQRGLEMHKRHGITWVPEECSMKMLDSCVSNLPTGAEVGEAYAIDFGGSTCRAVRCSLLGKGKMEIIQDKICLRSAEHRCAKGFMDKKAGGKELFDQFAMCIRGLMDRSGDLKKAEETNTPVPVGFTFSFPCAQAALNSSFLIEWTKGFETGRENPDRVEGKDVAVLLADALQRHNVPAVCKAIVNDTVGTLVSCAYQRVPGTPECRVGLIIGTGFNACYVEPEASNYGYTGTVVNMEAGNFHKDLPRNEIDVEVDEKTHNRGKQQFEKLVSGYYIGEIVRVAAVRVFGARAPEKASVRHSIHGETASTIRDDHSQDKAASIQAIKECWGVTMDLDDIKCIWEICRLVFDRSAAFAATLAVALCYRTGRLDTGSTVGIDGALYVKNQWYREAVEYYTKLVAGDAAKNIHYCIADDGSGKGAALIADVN
Method in brief: (§5)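 Infected HFF cells were treated 4 h postinfection with DMSO or compound (2 or 6 × EC50). After 5 h the medium was switched to glucose-free RPMI with 13C6-glucose and labelled for 10 min. Samples were rapidly quenched, processed and analysed by broad-spectrum mass spectrometry for 13C6-glucose-6-phosphate (hexokinase product) against DMSO.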

[7] = target: T1, Hexokinase (Toxoplasma gondii); assay: Inhibition of hexokinase in Toxoplasma gondii ME49 infected human HFF cells assessed as 13C6-glucose-6-phosphate treated at 2 x EC50 4 hrs postinfection for 5 hrs media changed with [13C6]-glucose; format: cell-based; method in brief: as §5
Toxoplasma gondii [8] = assay: Ex vivo inhibition of Toxoplasma gondii ME49 bradyzoite isolated from 30 days post infection brain of C57BL/6J mouse transferred to human HFF cells after 3 days using anti-BAG1 by fluorescence assay; format: functional; details: time 72.0 hrs
Method in brief: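 Bradyzoites were harvested from brains of four infected mice 30+ days after infection, purified and transferred to HFF cells. Compound was added at 1, 3 or 6 × EC50 and incubated 3 days against a DMSO control. Monolayers were fixed, labelled with anti-BAG1 antibody against a bradyzoite-specific antigen, and imaged by fluorescence.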

[9] = Kinetic aqueous solubility of the compound in pH 7.4; format: physicochemical; details: buffer, read-out: Kinetic_solubility
Method in brief: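 Kinetic aqueous solubility measured at pH 7.4.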

[10] = Concentration at 2 hrs in male Balb/c mouse brain at 15 mg/kg, ip; details: in vivo
[11] = Stability in CD-1 mouse plasma assessed as parent compound remaining measured after 60 mins by LC-MS/MS method; format: ADME, cell-free; details: for remaining at 1 h: CD-1, mouse, read-out: Stabilty
Method in brief: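 Mouse plasma, reported as percent parent compound remaining after 1 h.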

[12] = Plasma concentration at 2 hrs in male Balb/c mouse plasma at 15 mg/kg, ip; details: in vivo
[13] = Stability in CD-1 mouse liver microsomes assessed as parent compound remaining measured after 60 mins by LC-MS method; format: ADME, Microsome; details: for Stabilty: mouse, microsomes, 1 h; for remaining at 1 h: CD-1, mouse, liver microsomes, read-out: Stabilty
Method in brief: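 Mouse microsomes, reported as percent parent compound remaining after 1 h.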

HFF = assay: as §3; format: cell-based; details: human, hff, 72 h; method in brief: as §4
[14] = Lipophilicity log D of compound at pH 7.4; format: physicochemical; details: buffer
Method in brief: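 LogD at pH 7.4, determined experimentally.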

[15] = Protein binding in male Balb/c mouse at 15 mg/kg, ip; format: ADME, organism-based; details: plasma, read-out: PB (converted)
[16] = Ratio of AUC in brain to plasma in male Balb/c mouse at 15 mg/kg, ip; format: ADME, organism-based; details: read-out: BPR
Method in brief: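 Male BALB/c mice given a single 15 mg/kg ip injection as a clear solution of the sodium salt. Plasma sampled at 30 min and 2 h after dosing, brain at 2 h. Terminal mean AUC to 2 h determined for plasma (ng/mL) and brain (ng/g). Brain-to-plasma ratio taken from these AUCs.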

[17] = Permeability of compound by PAMPA-BBB assay; format: ADME; details: read-out: permeability
Method in brief: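 Blood–brain barrier PAMPA, with permeability reported as Pe (10–6 cm/s).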

[18] = HFF cells, read-out: Selectivity ratio

Structure (SMILES)	selectivity ratio [1, 18]	EC50 (Toxoplasma gondii [2]; Toxoplasma gondii, ME49, HFF-1) [nM]	CC50 at 72 h [3] [µM]	EC50 (Toxoplasma gondii [4]; Toxoplasma gondii, ME49, HFF-1) [nM]	selectivity ratio [5, 18]	also measured
CC(C)(C)c1ccc(C(=O)Nc2cc(Cl)c(Br)nc2C(=O)O)cc1	> 13	4090	> 50	3850	> 12.2	
CC(C)(C)c1ccc(C(=O)Nc2cc(Cl)cnc2C(=O)O)cc1 [listing 1 of 2 here]						inhibition [6]: inactive; inhibition [7]: inactive; inhibition (Toxoplasma gondii [8]): Active
CC(C)(C)c1ccc(C(=O)Nc2cccnc2C(=O)O)cc1	8.1	2160	9	1110	4.2	
CC(C)(C)c1ccc(C(=O)Nc2ccc(Br)nc2C(=O)O)cc1	> 9.7	3960	> 50	5140	> 12.6	
CC(C)(C)c1ccc(C(=O)Nc2cc(Cl)cnc2C(=O)[O-])cc1.[Na+]						solubility kinetic [9]: 164 µM; brain concentration at 2 h [10]: 816 ng/g; Stabilty ([11]; mouse, 1 h): 88.1%; plasma concentration at 2 h [12]: 7883 ng/mL; selectivity ratio [1]: 6.6; EC50 (Toxoplasma gondii [2]; hff-1): 230 nM; Stabilty [13]: 100%; CC50 (HFF): 2100 nM; logD [14]: 2.6; fraction unbound [15]: 0.005; EC50 (Toxoplasma gondii [4]; hff-1): 320 nM; selectivity ratio [5]: 9.1; Kp [16]: 0.1
CC(C)(C)c1ccc(C(=O)Nc2cc(Cl)c(-c3ccccc3)cc2C(=O)O)cc1		990	> 50	460		solubility kinetic [9]: 2.7 µM (≈ 1.1 µg/mL); remaining at 1 h [11]: 100%; remaining at 1 h [13]: 69.2%; logD ([14]; read-out: logD): 5.4
O=C(Nc1cc(Cl)cnc1C(=O)O)c1ccccc1	> 20.7	4470	> 50	2420	> 11.2	
COc1cccc(C(=O)Nc2cc(Cl)cnc2C(=O)O)c1	> 27.5	6200	> 50	1820	> 8.1	
CC(C)(C)c1ccc(C(=O)Nc2cc(Cl)cnc2C(=O)O)cc1 [listing 2 of 2 here]	10.4	350	2.5	240	7.1	solubility kinetic [9]: 33 µM (≈ 11 µg/mL); remaining at 1 h [11]: 98.4%; Stabilty [13]: 75.4%; logD ([14]; read-out: logD): 2.7; Papp [17]: 6.9 ×10⁻⁶ cm/s
COC(=O)c1cnc(Cl)cc1NC(=O)c1ccc(C(C)(C)C)cc1	> 29.6	> 10000	> 50	1690	> 10	
Cc1ccc(C(=O)Nc2cc(Cl)cnc2C(=O)O)cc1	12.3	1100	18.2	1480	16.5	
COc1ccc(C(=O)Nc2cc(Cl)cnc2C(=O)O)cc1	> 7	2410	> 50	7100		selectivity ratio ([5]; HFF cells, read-out: Selectivity Index): > 20.7
COC(=O)c1ncc(Cl)cc1NC(=O)c1ccc(C(C)(C)C)cc1	> 116	570	> 50	430	> 87.7	solubility kinetic [9]: < 1.6 µM; remaining at 1 h [11]: 24.7%; remaining at 1 h [13]: 2.7%; logD ([14]; read-out: logD): 5.3
COc1ccccc1C(=O)Nc1cc(Cl)cnc1C(=O)O	> 14.3	4900	> 50	3500	> 10.2	
CC(C)(C)c1ccc(C(=O)Nc2cc(Cl)c(-c3ccccc3)nc2C(=O)O)cc1	86.1	410	48.2	560	118	solubility kinetic [9]: 6.4 µM (≈ 2.62 µg/mL); remaining at 1 h [11]: 97.1%; remaining at 1 h [13]: 85.1%; logD ([14]; read-out: logD): 3.9; Papp [17]: 5.4 ×10⁻⁶ cm/s
CC(C)(C)c1ccc(C(=O)Nc2cc(Cl)cnc2C(N)=O)cc1		> 10000	> 50	> 10000	> 50	
CC(C)(C)c1ccc(C(=O)Nc2cc(Cl)cnc2-c2nnn[nH]2)cc1	1.5	2450	1.2	800	0.5	
CC(C)(C)c1ccc(C(=O)Nc2cc(Cl)ncc2C(=O)O)cc1		> 10000	23.6	> 10000	> 10	
